Among the data in ChEMBL document CHEMBL3085751, “Synthesis of some new pyrazole-based 1,3-thiazoles and 1,3,4-thiadiazoles as anticancer agents” (Eur J Med Chem, 2013) are IC50 values, retold here.

Common to all, as to format: functional, cell-based
One assay deals with A549. Briefly: Cytotoxicity against human A549 cells after 72 hrs by SRB assay. The note with it: A549, 72 h. Summed up: (§1)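 Cells kept as monolayers at 37 °C in 5% CO2 with 10% heat-inactivated FBS; A549 was grown in DMEM, HepG2 and MCF-7 in RPMI. Trypsinized cells were seeded at 1000-2000/well, left 24 h, then exposed 72 h to a range of concentrations. Cells were fixed with 10% TCA (1 h, 4 °C) and stained with 0.4% SRB in 1% acetic acid for 10 min. Dye was dissolved in Tris-HCl, OD read at 564 nm, and IC50 taken from %-viability dose-response curves.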
On the technique in general: The SRB assay estimates cell density from bound dye.

For the next assay, the system named is MCF7. Briefly: Cytotoxicity against human MCF7 cells after 72 hrs by SRB assay. The note with it: MCF7, 72 h. Summed up: as §1
The subject of the next assay is HepG2. The assay is described as follows: Cytotoxicity against human HepG2 cells after 72 hrs by SRB assay. The note with it: HepG2, 72 h. Summed up:
as §1

Bounds are passed on as bounds.

For orientation: IC50 means the concentration that gives 50% inhibition. Regarding `Cc1c(-c2csc(NC(=S)Nc3ccccc3)n2)c(=O)n(-c2ccccc2)n1C`, the IC50 in the assay on A549 turned out to be 7.74 µM; in the assay with MCF7 it was 10.1 µM; in the assay with HepG2, 8.35 µM.
On the same counts, the results for `Cc1c(-c2csc(/N=c3\sc(-c4ccccc4)nn3-c3ccccc3)n2)c(=O)n(-c2ccccc2)n1C` are greater than 100 µM, greater than 100 µM and greater than 100 µM.
In the same order, the values of `CC(=O)c1nn(-c2ccccc2)/c(=N/c2nc(-c3c(C)n(C)n(-c4ccccc4)c3=O)cs2)s1` are greater than 100 µM, greater than 100 µM and 67.1 µM.
On the same counts, the results for `CC(=O)c1nn(-c2ccc(Cl)cc2)/c(=N/c2nc(-c3c(C)n(C)n(-c4ccccc4)c3=O)cs2)s1` are greater than 100 µM, greater than 100 µM and greater than 100 µM.
On to `CC(=O)c1nn(-c2ccc(C)cc2)/c(=N/c2nc(-c3c(C)n(C)n(-c4ccccc4)c3=O)cs2)s1`, for which the IC50 is 20.7 µM in the assay with A549, 56.8 µM with MCF7 and 31.7 µM in the assay on HepG2.
In the same order, the values of `COc1ccc(-n2nc(C(C)=O)s/c2=N\c2nc(-c3c(C)n(C)n(-c4ccccc4)c3=O)cs2)cc1` are 26.5 µM, 64.5 µM and 41.2 µM.
On the same counts, the results for `CC(=O)c1nn(-c2ccc([N+](=O)[O-])cc2)/c(=N/c2nc(-c3c(C)n(C)n(-c4ccccc4)c3=O)cs2)s1` are greater than 100 µM, greater than 100 µM and greater than 100 µM.
In the same order, the values of `CCOC(=O)c1nn(-c2ccccc2)/c(=N/c2nc(-c3c(C)n(C)n(-c4ccccc4)c3=O)cs2)s1` are greater than 100 µM, greater than 100 µM and greater than 100 µM.
For `CCOC(=O)c1nn(-c2ccc(Cl)cc2)/c(=N/c2nc(-c3c(C)n(C)n(-c4ccccc4)c3=O)cs2)s1`, the IC50 in the assay with A549, in the assay on MCF7 and in the assay on HepG2 was greater than 100 µM throughout.
On to `CCOC(=O)c1nn(-c2ccc(C)cc2)/c(=N/c2nc(-c3c(C)n(C)n(-c4ccccc4)c3=O)cs2)s1`, for which the IC50 in the assay on A549, with MCF7 and in the assay with HepG2 was greater than 100 µM in each case.
Consider `CCOC(=O)c1nn(-c2ccc(OC)cc2)/c(=N/c2nc(-c3c(C)n(C)n(-c4ccccc4)c3=O)cs2)s1`, for which the IC50 with A549 amounted to 13.1 µM; in the assay on MCF7 it was 15.9 µM; in the assay with HepG2, 12.9 µM.
On the same counts, the results for `CCOC(=O)c1nn(-c2ccc([N+](=O)[O-])cc2)/c(=N/c2nc(-c3c(C)n(C)n(-c4ccccc4)c3=O)cs2)s1` are 8.68 µM, 10 µM and 8.11 µM.
Consider `Cc1c(-c2csc(/N=C3\SCC(=O)N3c3ccccc3)n2)c(=O)n(-c2ccccc2)n1C`, for which the IC50 was greater than 100 µM in the assay with A549, greater than 100 µM in the assay on MCF7 and 70.5 µM with HepG2.
Take `Cc1c(-c2csc(/N=C3\S/C(=C\c4ccccc4)C(=O)N3c3ccccc3)n2)c(=O)n(-c2ccccc2)n1C`: the values for the IC50 with A549, in the assay with MCF7 and in the assay with HepG2 were greater than 100 µM, greater than 100 µM and 63.4 µM, respectively.
As for `Cc1c(-c2csc(/N=C3\S/C(=C\c4ccc(Cl)cc4)C(=O)N3c3ccccc3)n2)c(=O)n(-c2ccccc2)n1C`, the IC50 in the assay on A549, in the assay with MCF7 and in the assay on HepG2 was greater than 100 µM throughout.
Turning to `Cc1c(-c2csc(/N=C3\S/C(=C\c4ccc(N(C)C)cc4)C(=O)N3c3ccccc3)n2)c(=O)n(-c2ccccc2)n1C`, the IC50 with A549, in the assay on MCF7 and in the assay on HepG2 was greater than 100 µM in each case.
For the compound `COc1ccc(/C=C2\S/C(=N\c3nc(-c4c(C)n(C)n(-c5ccccc5)c4=O)cs3)N(c3ccccc3)C2=O)cc1`, the IC50 was 9.1 µM with A549, 26.1 µM in the assay on MCF7 and 13.2 µM with HepG2.
Take `Cc1ccc(/C=C2\S/C(=N\c3nc(-c4c(C)n(C)n(-c5ccccc5)c4=O)cs3)N(c3ccccc3)C2=O)cc1`: the IC50 in the assay with A549, in the assay on MCF7 and in the assay on HepG2 was greater than 100 µM throughout.
`Cc1c(-c2csc(/N=C3\S/C(=C\c4ccco4)C(=O)N3c3ccccc3)n2)c(=O)n(-c2ccccc2)n1C`: the values for the IC50 in the assay on A549, in the assay on MCF7 and with HepG2 were 13.7 µM, 22.4 µM and 16.6 µM, respectively.
Take `COc1cccc2c1C(=O)c1c(O)c3c(c(O)c1C2=O)C[C@@](O)(C(=O)CO)C[C@@H]3O[C@H]1C[C@H](N)[C@H](O)[C@H](C)O1` [DOXORUBICIN]: the IC50 in the assay on A549 turned out to be 0.411 µM; with HepG2, 0.877 µM.
